Yeast superoxide – reduction of superoxide in aged yeast, primary screen, HTS; actives 0.18% (n = 330,000); superoxide response (% of plate mean), % at 10 µM; AID 2690, 2010; S. cerevisiae aged cells, superoxide DHE fluorescence; active compounds read low;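 active means superoxide response under a set limit, about three screen SD below normal, cut at about 65% in these data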;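 further: yeast aged for seven days with compound at 30 °C before DHE staining; 100% = average MFI of all compound-treated wells on the plate with controls excluded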
PglD DTNB – C. jejuni PglD acetyltransferase inhibitors, primary screen, biochemical, DTNB colorimetric, single point. purified PglD enzyme, DTNB colorimetric CoA detection. actives 0.098% (n = 360,000). UDP-N-acetylbacillosamine N-acetyltransferase PglD (Campylobacter jejuni). inhibition, % at 12.5 µM. AID 602405, 2012; in the data active means inhibition above about 16%, passing the limit was not always enough
Cneo AK release – Cryptococcus neoformans cell lysis inducers, primary screen, AK release luminescence, single concentration | C. neoformans lysis, adenylate kinase release luminescence, 4 h; normalised: neutral wells 0, clomiphene wells 100 | lysis activity, % at 15 µM | actives 0.2% (n = 360,000);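 active means mean lysis activity across replicates of at least 80%, whatever share of replicates individually reach that level; inactive means mean lysis activity below 80%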
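Material: C. neoformans cells; Schedule: 4 h static compound exposure, 37 °C, read 1 h post-reagent; Measured by: adenylate kinase release luminescence; Read-out: signal increase indicating cell lysis; Controls: Clomiphene as positive lysis control.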
Mot1-301 SUMO – yeast Mot1-301 growth rescue at high temperature, primary screen, SUMOylation pathway inhibitor project, S. cerevisiae, ATP luminescence, 38.5C | S. cerevisiae Mot1-301 growth rescue; percent above DMSO median, 100 means doubled | growth rescue, % at 18.8 µM | actives 1% (n = 320,000) | AID 2716, 2010;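 active means every valid replicate shows activation above 250% relative to neutral control wells; inactive means the rest, any valid replicate at or below 250%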;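 further: OY570 slx delta 5 strain wells were the positive control but not used for scaling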
rRNA inh HTS – reduced GFP signal of wild-type E. coli, primary screen, bacterial rRNA inhibitor project, GFP/RFP fluorescence, OD600, single point; E. coli WT GFP vs humanized-ribosome RFP mutants, 24 h; active compounds read low; DMSO median 0, no signal -100; GFP signal change (wild-type ribosome), % (concentration not given with the values); actives 1.6% (n = 350,000);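 active means significant combined selectivity score with lowered wild-type GFP, culture density cut under 30%, mutant RFP and density less affected; inactive means any of these conditions unmet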
An asterisk follows results filed as active. Shown are actives, neighbours in structure and some others; about 2.2% of the full set was active somewhere.

COc1ccc(S(=O)(=O)CC(=O)c2cc3cc(Br)ccc3oc2=O)cc1 was read as Yeast superoxide 95.9, PglD DTNB 3.1, Cneo AK release 1.7, Mot1-301 SUMO 61.8 and rRNA inh HTS -21.9*.
Screening CCc1ccc([C@@H]2CC=C(C(=O)O)[C@H](c3ccc(Br)cc3)N2S(=O)(=O)c2ccc(C)cc2)cc1 returned Yeast superoxide 87.3, PglD DTNB 3.7, Cneo AK release -6.9, Mot1-301 SUMO 300.2* and rRNA inh HTS -2.0.
For Cc1ccccc1-c1ccc([C@H]2[C@@H](CO)N3CCCCN(C(=O)NC4CCCC4)C[C@@H]23)cc1 the results were PglD DTNB -3.4, Cneo AK release -2.1 and rRNA inh HTS -57.8.
`O=C(c1ccncc1)N1CC[C@H]2[C@H](CO)Nc3ccc(-c4ccccc4)cc3[C@H]21` gave PglD DTNB 3.7, Cneo AK release 21.2 and rRNA inh HTS -5.8.
O=C(C[C@H]1C=C[C@H](NC(=O)c2cccnc2)[C@H](CO)O1)NCCN1CCCCC1 was read as rRNA inh HTS 2.6.
`CN(Cc1nc2ccccc2[nH]1)Cc1nc(CC2CC2)no1` gave Yeast superoxide 108.3, Mot1-301 SUMO -3.3 and rRNA inh HTS 9.0.
`Nc1nn2cc(-c3ccccc3)nc2c2ccccc12` gave Yeast superoxide 81.5, Mot1-301 SUMO 38.6 and rRNA inh HTS -40.6*.
For Cc1ccc(C)c(NC(=S)N/N=C2\CCc3ccccc32)c1 the results were Yeast superoxide 85.9, PglD DTNB -3.2, Cneo AK release 3.4, Mot1-301 SUMO -24.7 and rRNA inh HTS -23.8*.
For O=C1Nc2ccccc2N=C(c2ccccc2)c2ccccc21 the results were Yeast superoxide 95.5, PglD DTNB 8.2, Cneo AK release 0.0, Mot1-301 SUMO -3.6 and rRNA inh HTS -28.0*.
For Cc1nn(-c2ccccc2)c(C)c1-c1cc(C(=O)N/N=C/c2ccc(O)cc2)[nH]n1 the results were Yeast superoxide 82.5, Mot1-301 SUMO 5.7 and rRNA inh HTS -24.4*.
CCCNC(=O)N1CC2(C1)CN(C(=O)NC(C)C)[C@H](CO)c1c2c2ccc(OC)cc2n1C was read as rRNA inh HTS -0.1.
`COc1ccc(C2SCC(=O)N2CC23CC4CC(CC(C4)C2)C3)cc1` (stereo not given) gave Yeast superoxide 105.2, PglD DTNB -9.7, Cneo AK release 1.7, Mot1-301 SUMO 5.7 and rRNA inh HTS -24.9*.
Screening CC[C@@H](NC(=O)[C@@H](Cc1ccccc1)NC(=O)CC[C@H]1O[C@@H](n2ccc(=O)[nH]c2=O)[C@H](O)[C@@H]1O)c1ccccc1 returned PglD DTNB -6.8, Cneo AK release 0.9 and rRNA inh HTS -8.9*.
`C[C@@H]1CCCCO[C@H](CN(C)C(=O)c2ccccc2)[C@H](C)CN([C@@H](C)CO)C(=O)c2cc(NS(=O)(=O)c3cn(C)cn3)ccc2O1` gave PglD DTNB 0.8, Cneo AK release 14.9 and rRNA inh HTS -0.9.
`CC(C)c1onc(C(=O)NCc2ccc(F)cc2)c1[N+](=O)[O-]` gave Yeast superoxide 100.3 and Mot1-301 SUMO 286.1*.
`Cc1ccccc1CN1CCc2c(OCC(=O)N3CCCCC3)cccc2C1=O` gave Yeast superoxide 95.2, Mot1-301 SUMO -3.5 and rRNA inh HTS -25.3*.
O=C(c1ccco1)N1CCN(C(=S)Nc2ccc(Br)cc2Cl)CC1 was read as Yeast superoxide 105.9, PglD DTNB -2.8, Cneo AK release 4.5, Mot1-301 SUMO 11.9 and rRNA inh HTS -43.7*.
Screening COc1ccc(Cl)cc1NC(=O)NC(C)C returned Yeast superoxide 76.4, Mot1-301 SUMO -25.6 and rRNA inh HTS 4.6.

Screening data from PubChem.
